Test results: ChEMBL document CHEMBL3351932, “Discovery of BI 207524, an indole diamide NS5B thumb pocket 1 inhibitor with improved potency for the potential treatment of chronic hepatitis C virus infection” (J Med Chem, 2014)

What was measured:
[1] = Inhibition of HCV full-length NS5B polymerase; set-up: species or system Hepacivirus hominis
Outline: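 Polymerase inhibition with full-length NS5B enzyme in a biochemical assay; IC50 averaged from duplicate measurements, at least two determinations.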

[2] = Dissociation constant, pKa of the compound; type: physicochemical
Outline: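 pKa derived from pH titration curves.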

[3] = AUC in rat at 10 mg/kg, po; type: ADME, organism-based; set-up: dose 10 mg/kg, route oral; conditions: plasma
Outline: (§1)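 Single-compound oral PK after overnight fast; 10 mg/kg given as suspension in 0.5% methylcellulose and 0.3% Tween-80, with or without 1% NMP as added solubilizer; N=3 per dose and route. Plasma kept on ice, centrifuged at 4°C, stored near -20°C, extracted by solid phase, quantified by HPLC-UV or LC/MS against blank-plasma standards (LOQ 7 ng/mL); non-compartmental analysis.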

[4] = Oral bioavailability in monkey at 10 mg/kg; type: ADME, organism-based, Macaca mulatta; conditions: rhesus monkey, in vivo; outline: as §1
[5] = Inhibition of recombinant Hepatitis C virus genotype 1b Con1 NS5B RNA dependent RNA polymerase delta21; set-up: species or system Hepatitis C virus subtype 1b
Outline: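 Biochemical polymerase assay with C-terminally truncated genotype 1b NS5B∆21; IC50 taken as mean of duplicates.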

[6] = Cytotoxicity against human HuH7 cells assessed as cell viability by MTT assay; type: cell-based; conditions: Huh-7 cells, read-out: TC50 (the source's name)
Hepatitis C virus = test: Antiviral activity against Hepatitis C virus genotype 1b assessed as shift in EC50 by cell-based replicon assay in presence of 40% human serum; type: functional, Hepacivirus hominis
[7] = Plasma protein binding in human; type: ADME, cell-free; conditions: read-out: PPB (converted)
[8] = Lipophilicity, log D of the compound at pH 7.4; type: physicochemical; conditions: buffer
[9] = Permeability across apical at pH6 to basolateral side at pH 7.4 in human Caco2 cells; type: ADME, cell-based; conditions: Caco-2, pH 6, read-out: permeability
Outline: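 Caco-2 monolayer permeability measured apical to basolateral, apical side at pH 6.0 and basolateral at pH 7.4.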

Cytochrome P450 1A2 = biological target: T1, Cytochrome P450 1A2 (Homo sapiens, UniProt P05177); test: Inhibition of CYP1A2 (unknown origin); type: ADME
T1 sequence (P05177 whole entry): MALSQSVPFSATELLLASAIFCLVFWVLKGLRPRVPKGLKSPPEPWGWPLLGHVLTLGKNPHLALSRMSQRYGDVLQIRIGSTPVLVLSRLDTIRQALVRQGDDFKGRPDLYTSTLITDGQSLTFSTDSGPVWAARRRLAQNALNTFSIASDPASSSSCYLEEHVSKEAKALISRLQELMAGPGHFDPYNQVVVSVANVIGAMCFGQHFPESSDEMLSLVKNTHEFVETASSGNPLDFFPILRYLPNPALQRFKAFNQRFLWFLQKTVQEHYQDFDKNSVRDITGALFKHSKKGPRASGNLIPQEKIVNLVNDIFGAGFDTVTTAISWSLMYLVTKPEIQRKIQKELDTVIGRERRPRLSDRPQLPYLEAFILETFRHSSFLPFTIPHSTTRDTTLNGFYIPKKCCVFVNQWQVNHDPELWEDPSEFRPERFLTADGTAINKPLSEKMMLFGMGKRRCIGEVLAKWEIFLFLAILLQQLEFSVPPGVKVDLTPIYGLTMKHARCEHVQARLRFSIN

Cytochrome P450 2C9 = Cytochrome P450 2C9 (Homo sapiens, UniProt P11712); test: Inhibition of CYP2C9 (unknown origin); type: ADME
Cytochrome P450 2D6 = Cytochrome P450 2D6 (Homo sapiens, UniProt P10635); test: Inhibition of CYP2D6 (unknown origin); type: ADME
[10] = Inhibition of Hepatitis C virus genotype 1b Con1 NS5B RNA dependent RNA polymerase activity using Bright-Glo luciferase substrate by cell-based 1b luciferase reporter assay; set-up: species or system Hepatitis C virus (isolate Con1)
Outline: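 Cell-based genotype 1b luciferase reporter replicon assay; EC50 determined in duplicate, values averaged over at least two determinations.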

[11] = Half life in human liver microsomes; type: ADME
[12] = Plasma concentration in rat at 4 mg/kg, po cassette dosing after 1 hr; type: ADME, organism-based; set-up: dose 4 mg/kg, route oral
Outline: (§2)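 Cassette screen: mixture of 4 compounds, each at 4 mg/kg, dosed orally to 2 rats; plasma sampled at 1 h and 2 h, solid-phase extracted and quantified by HPLC-UV or LC/MS against calibration standards in blank plasma (LOQ 7 ng/mL).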

[13] = Plasma concentration in rat at 4 mg/kg, po cassette dosing after 2 hrs; type: ADME, organism-based; set-up: dose 4 mg/kg, route oral; outline: as §2
[14] = Permeability across apical to basolateral side in human Caco2 cells; type: ADME, cell-based; conditions: Caco-2, read-out: permeability
[15] = Cmax in rat at 10 mg/kg, po; type: ADME, organism-based; set-up: dose 10 mg/kg, route oral; conditions: in vivo; outline: as §1
[16] = Mean residence time in rat at 10 mg/kg, po; type: ADME, organism-based; set-up: dose 10 mg/kg, route oral; conditions: in vivo; outline: as §1
[17] = Volume of distribution at steady state in rat at 2 mg/kg, iv; type: ADME, organism-based; set-up: dose 2 mg/kg, route intravenous; conditions: in vivo, read-out: Vdss
Outline: (§3)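 Fasted animals dosed IV by bolus at 2 mg/kg in 70% PEG-400:30% water; N=3 per dose and route. Plasma separated at 4°C, stored near -20°C, solid-phase extracted, assayed by HPLC-UV or LC/MS with blank-plasma calibration (r2 > 0.99, LOQ 7 ng/mL); parameters from non-compartmental analysis.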

[18] = Clearance in rat at 2 mg/kg, iv; type: ADME, organism-based; set-up: dose 2 mg/kg, route intravenous; conditions: in vivo; outline: as §3
[19] = Half life in rat at 2 mg/kg, iv; type: ADME, organism-based; set-up: dose 2 mg/kg, route intravenous; conditions: in vivo; outline: as §3
[20] = Oral bioavailability in rat at 10 mg/kg; type: ADME, organism-based; conditions: in vivo; outline: as §1

Chain of Cytochrome P450 2D6 (P10635 whole entry): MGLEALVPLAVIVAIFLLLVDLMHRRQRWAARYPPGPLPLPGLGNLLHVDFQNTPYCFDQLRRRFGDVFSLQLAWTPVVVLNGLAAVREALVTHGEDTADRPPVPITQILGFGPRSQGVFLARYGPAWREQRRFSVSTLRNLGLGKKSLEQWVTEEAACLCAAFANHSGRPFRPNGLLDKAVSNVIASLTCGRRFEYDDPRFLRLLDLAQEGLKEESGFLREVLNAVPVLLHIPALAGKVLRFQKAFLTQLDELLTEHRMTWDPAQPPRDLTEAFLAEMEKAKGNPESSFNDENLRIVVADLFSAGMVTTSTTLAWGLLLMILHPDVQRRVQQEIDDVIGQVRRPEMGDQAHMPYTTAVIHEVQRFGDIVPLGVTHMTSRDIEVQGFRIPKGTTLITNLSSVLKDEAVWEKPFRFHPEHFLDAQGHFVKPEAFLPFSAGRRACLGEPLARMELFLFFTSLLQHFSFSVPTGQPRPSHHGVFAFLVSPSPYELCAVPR
Chain of Cytochrome P450 2C9 (P11712 whole entry): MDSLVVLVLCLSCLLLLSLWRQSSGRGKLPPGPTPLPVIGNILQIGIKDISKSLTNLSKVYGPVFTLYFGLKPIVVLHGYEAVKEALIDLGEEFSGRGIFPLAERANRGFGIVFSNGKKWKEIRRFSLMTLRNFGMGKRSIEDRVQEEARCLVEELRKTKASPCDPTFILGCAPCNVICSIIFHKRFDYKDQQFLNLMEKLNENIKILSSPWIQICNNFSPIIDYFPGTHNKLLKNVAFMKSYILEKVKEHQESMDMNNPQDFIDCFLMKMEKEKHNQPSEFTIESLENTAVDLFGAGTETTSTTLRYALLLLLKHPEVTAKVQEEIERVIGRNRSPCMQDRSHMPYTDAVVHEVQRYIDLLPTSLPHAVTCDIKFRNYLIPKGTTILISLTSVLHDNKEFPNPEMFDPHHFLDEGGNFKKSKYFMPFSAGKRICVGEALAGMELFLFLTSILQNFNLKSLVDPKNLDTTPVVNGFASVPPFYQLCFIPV

Structure (SMILES): Cn1c(-c2ccccn2)c(C2CCCC2)c2ccc(C(=O)NC3(C(=O)Nc4ccc(/C=C/C(=O)O)cc4)CCC3)cc21 [BILB-1941]
- IC50 [1]: 60 nM
- pKa [2]: 4.5
- AUC [3]: 23 µM·h
- bioavailability [4]: 70%
- IC50 [5]: 67 nM
- CC50 [6]: 93000 nM
- fold change (FC) (Hepatitis C virus): 3
- fraction unbound [7]: 0.008
- logD [8]: 3.3
- Papp A→B [9]: 11 ×10⁻⁶ cm/s
- IC50 (Cytochrome P450 1A2): 13000 nM
- IC50 (Cytochrome P450 2C9): 3500 nM
- IC50 (Cytochrome P450 2D6): > 30000 nM

Structure (SMILES): COc1cc(NC(=O)C2(NC(=O)c3ccc4c(C5CCCC5)c(-c5ccccn5)n(C)c4c3)CCC2)ccc1/C=C/C(=O)O
- IC50 [1]: 47 nM
- EC50 [10]: 32 nM
- half-life [11]: 1.37 h
- concentration at 1 h [12]: 1100 nM
- concentration at 2 h [13]: 500 nM

Structure (SMILES): CCOc1cc(NC(=O)C2(NC(=O)c3ccc4c(C5CCCC5)c(-c5ccc(F)cn5)n(C)c4c3)CCC2)ccc1/C=C/C(=O)O
- IC50 [1]: 110 nM
- EC50 [10]: 16 nM
- half-life [11]: 1.2 h
- Papp A→B [14]: 17 ×10⁻⁶ cm/s
- concentration at 1 h [12]: 1300 nM
- concentration at 2 h [13]: 800 nM
- Cmax [15]: 2200 nM
- AUC [3]: 6.1 µM·h
- MRT [16]: 3 h
- Vd [17]: 0.42 L/kg
- clearance [18]: 6.2 mL/min/kg
- half-life [19]: 1.5 h
- bioavailability [20]: 17%
